Measured values reported in ChEMBL document CHEMBL2417509, “Synthesis and biological evaluation of prodigiosene conjugates of porphyrin, estrone and 4-hydroxytamoxifen” (2013).

Experiments:
Format in all cases: functional
MCF7 = experiment: Cytotoxicity against human MCF7 cells after 2 days by sulforhodamine B assay; conditions: MCF7, 48 h
Summary of the method: (§1)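 NCI60 multi-dose screen, 59 human tumour lines available. Cells exposed to compound across a 5-log mol/L concentration range for 2 days, then fixed and stained with sulphorhodamine B, optical density read. Growth inhibition calculated against time-zero control and untreated cells. GI50 derived from the dose series, average of two replicates.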

SF-539 = experiment: Cytotoxicity against human SF539 cells after 2 days by sulforhodamine B assay; conditions: SF-539, 48 h; summary of the method: as §1
786-0 = experiment: Cytotoxicity against human 786-0 cells after 2 days by sulforhodamine B assay; conditions: 786-0, 48 h; summary of the method: as §1
MOLT-4 = experiment: Cytotoxicity against human MOLT4 cells after 2 days by sulforhodamine B assay; conditions: MOLT-4, 48 h; summary of the method: as §1
OVCAR-5 = experiment: Cytotoxicity against human OVCAR5 cells after 2 days by sulforhodamine B assay; conditions: OVCAR-5, 48 h; summary of the method: as §1
SK-MEL-28 = experiment: Cytotoxicity against human SK-MEL-28 cells after 2 days by sulforhodamine B assay; conditions: SK-MEL-28, 48 h; summary of the method: as §1
SK-OV-3 = experiment: Cytotoxicity against human SKOV3 cells after 2 days by sulforhodamine B assay; conditions: SK-OV-3, 48 h; summary of the method: as §1
COLO 205 = experiment: Cytotoxicity against human COLO205 cells after 2 days by sulforhodamine B assay; conditions: COLO 205, 48 h; summary of the method: as §1
HCT-116 = experiment: Cytotoxicity against human HCT116 cells after 2 days by sulforhodamine B assay; conditions: HCT-116, 48 h; summary of the method: as §1
MDA-MB-231 = experiment: Cytotoxicity against human MDA-MB-231 cells after 2 days by sulforhodamine B assay; conditions: MDA-MB-231, 48 h; summary of the method: as §1
NCI-H226 = experiment: Cytotoxicity against human NCI-H226 cells after 2 days by sulforhodamine B assay; conditions: NCI-H226, 48 h; summary of the method: as §1
SR = experiment: Cytotoxicity against human SR cells after 2 days by sulforhodamine B assay; conditions: 48 h
Summary of the method: (§2)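 NCI DTP NCI60 multi-dose screen (59 human tumour lines available). Cells exposed to compound over a 5-log mol/L concentration range for 2 days, then fixed and stained with sulphorhodamine B, with optical density read. Growth inhibition calculated relative to time-zero cells and untreated cells, giving GI50 (half-maximal growth inhibition concentration). Average of two replicates.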

NCI-H23 = experiment: Cytotoxicity against human NCI-H23 cells after 2 days by sulforhodamine B assay; conditions: NCI-H23, 48 h; summary of the method: as §1
CAKI-1 = experiment: Cytotoxicity against human CAKI-1 cells after 2 days by sulforhodamine B assay; conditions: CAKI-1, 48 h; summary of the method: as §1
HCC 2998 = experiment: Cytotoxicity against human HCC2998 cells after 2 days by sulforhodamine B assay; conditions: HCC 2998, 48 h; summary of the method: as §1
RXF 393 = experiment: Cytotoxicity against human RXF393 cells after 2 days by sulforhodamine B assay; conditions: RXF 393, 48 h; summary of the method: as §1
RPMI-8226 = experiment: Cytotoxicity against human RPMI8226 cells after 2 days by sulforhodamine B assay; conditions: RPMI-8226, 48 h; summary of the method: as §1
[1] = Cytotoxicity against human NCI-ADR-RES cells after 2 days by sulforhodamine B assay; conditions: 48 h; summary of the method: as §1
SF-268 = experiment: Cytotoxicity against human SF268 cells after 2 days by sulforhodamine B assay; conditions: SF-268, 48 h; summary of the method: as §1
[2] = Cytotoxicity against human Hs578T cells after 2 days by sulforhodamine B assay; conditions: Hs-578T, 48 h; summary of the method: as §1
A498 = experiment: Cytotoxicity against human A498 cells after 2 days by sulforhodamine B assay; conditions: A498, 48 h; summary of the method: as §1
SK-MEL-2 = experiment: Cytotoxicity against human SK-MEL-2 cells after 2 days by sulforhodamine B assay; conditions: SK-MEL-2, 48 h; summary of the method: as §1
OVCAR-3 = experiment: Cytotoxicity against human OVCAR3 cells after 2 days by sulforhodamine B assay; conditions: OVCAR-3, 48 h; summary of the method: as §1
OVCAR-8 = experiment: Cytotoxicity against human OVCAR8 cells after 2 days by sulforhodamine B assay; conditions: OVCAR-8, 48 h; summary of the method: as §1
UO-31 = experiment: Cytotoxicity against human UO31 cells after 2 days by sulforhodamine B assay; conditions: UO-31, 48 h; summary of the method: as §2
CCRF-CEM = experiment: Cytotoxicity against human CCRF-CEM cells after 2 days by sulforhodamine B assay; conditions: 48 h; summary of the method: as §1
SNB-19 = experiment: Cytotoxicity against human SNB19 cells after 2 days by sulforhodamine B assay; conditions: SNB-19, 48 h; summary of the method: as §2
HT-29 = experiment: Cytotoxicity against human HT-29 cells after 2 days by sulforhodamine B assay; conditions: HT-29, 48 h; summary of the method: as §1
NCI-H460 = experiment: Cytotoxicity against human NCI-H460 cells after 2 days by sulforhodamine B assay; conditions: NCI-H460, 48 h; summary of the method: as §1
[3] = read-out: LC50 (the source's name)

For `CCC(=C(c1ccc(OCCN(C)C)cc1)c1ccc(OC(=O)CCCCC(=O)C2=C(C)/C(=C/c3[nH]c(-c4ccc[nH]4)cc3OC)N=C2C)cc1)c1ccccc1`, which GI50 (MCF7) is on record?
The GI50 was 0.05 µM.

What about the LC50 (concentration giving 50% net cell kill) (MCF7) of the same molecule?
Its LC50 (concentration giving 50% net cell kill) is 4.68 µM.

And the TGI (MCF7)?
The TGI was 1.2 µM.

What about the GI50 (SF-539) of the same molecule?
Its GI50 is 12.9 µM.

What about the LC50 (SF-539) of the same molecule?
Its LC50 is 58.9 µM.

And the TGI (SF-539)?
The TGI was 27.5 µM.

And the GI50 (786-0)?
Its GI50 is 4.79 µM.

And the LC50 (concentration killing 50% of cells) (786-0)?
Its LC50 (concentration killing 50% of cells) is 52.5 µM.

And the TGI (786-0)?
Its TGI is 19 µM.

And the GI50 (MOLT-4)?
The GI50 was 1.74 µM.

What about the TGI (MOLT-4) of the same molecule?
The TGI was 25.1 µM.

And the CC50 (MOLT-4; [3])?
Its CC50 is over 100 µM.

And the GI50 (OVCAR-5)?
Its GI50 is 10.5 µM.

And the LC50 (OVCAR-5)?
The LC50 was 47.9 µM.

What about the TGI (OVCAR-5) of the same molecule?
Its TGI is 22.4 µM.

And the GI50 (SK-MEL-28)?
Its GI50 is 11.5 µM.

What about the LC50 (SK-MEL-28) of the same molecule?
Its LC50 is 49 µM.

And the TGI (SK-MEL-28)?
Its TGI is 24 µM.

What about the GI50 (SK-OV-3) of the same molecule?
Its GI50 is 14.1 µM.

And the LC50 (concentration killing 50% of starting cells) (SK-OV-3)?
Its LC50 (concentration killing 50% of starting cells) is 52.5 µM.

And the TGI (SK-OV-3)?
The TGI was 26.9 µM.

What about the GI50 (COLO 205) of the same molecule?
The GI50 was 10.7 µM.

What about the LC50 (concentration killing 50% of cells) (COLO 205) of the same molecule?
The LC50 (concentration killing 50% of cells) was 50.1 µM.

And the TGI (COLO 205)?
The TGI was 22.9 µM.

What about the GI50 (HCT-116) of the same molecule?
The GI50 was 3.55 µM.

And the LC50 (concentration killing 50% of cells vs time zero) (HCT-116)?
Its LC50 (concentration killing 50% of cells vs time zero) is 37.1 µM.

And the TGI (HCT-116)?
Its TGI is 13.8 µM.

And the GI50 (MDA-MB-231)?
Its GI50 is 2 µM.

And the LC50 (MDA-MB-231)?
Its LC50 is 33.9 µM.

And the TGI (MDA-MB-231)?
Its TGI is 11.5 µM.

What about the GI50 (NCI-H226) of the same molecule?
The GI50 was 14.1 µM.

And the LC50 (NCI-H226)?
The LC50 was 83.2 µM.

And the TGI (NCI-H226)?
The TGI was 34.7 µM.

And the GI50 (SR)?
Its GI50 is 3.02 µM.

And the LC50 (concentration giving 50% net cell kill) (SR)?
Its LC50 (concentration giving 50% net cell kill) is over 100 µM.

What about the TGI (SR) of the same molecule?
The TGI was 20.9 µM.

And the GI50 (NCI-H23)?
The GI50 was 12.6 µM.

And the LC50 (concentration killing 50% of cells) (NCI-H23)?
Its LC50 (concentration killing 50% of cells) is 69.2 µM.

And the TGI (NCI-H23)?
Its TGI is 29.5 µM.

And the GI50 (CAKI-1)?
Its GI50 is 6.31 µM.

What about the LC50 (concentration killing 50% of the cells present at time zero) (CAKI-1) of the same molecule?
Its LC50 (concentration killing 50% of the cells present at time zero) is over 100 µM.

And the TGI (CAKI-1)?
The TGI was 36.3 µM.

What about the GI50 (HCC 2998) of the same molecule?
Its GI50 is 13.2 µM.

What about the LC50 (50% lethal concentration) (HCC 2998) of the same molecule?
The LC50 (50% lethal concentration) was 53.7 µM.

And the TGI (HCC 2998)?
Its TGI is 26.9 µM.

And the GI50 (RXF 393)?
Its GI50 is 3.89 µM.

What about the LC50 (concentration killing 50% of cells) (RXF 393) of the same molecule?
Its LC50 (concentration killing 50% of cells) is 44.7 µM.

What about the TGI (RXF 393) of the same molecule?
Its TGI is 17.8 µM.

And the GI50 (RPMI-8226)?
Its GI50 is 3.16 µM.

And the LC50 (concentration killing 50% of cells present at time zero) (RPMI-8226)?
Its LC50 (concentration killing 50% of cells present at time zero) is over 100 µM.

And the TGI (RPMI-8226)?
The TGI was 19 µM.

And the GI50 [1]?
Its GI50 is 12.6 µM.

What about the TGI [1] of the same molecule?
Its TGI is 46.8 µM.

And the CC50 [1, 3]?
Its CC50 is over 100 µM.

And the GI50 (SF-268)?
The GI50 was 7.76 µM.

And the LC50 (concentration killing 50% of cells) (SF-268)?
Its LC50 (concentration killing 50% of cells) is over 100 µM.

What about the TGI (SF-268) of the same molecule?
Its TGI is 30.2 µM.

What about the GI50 [2] of the same molecule?
The GI50 was 5.01 µM.

And the TGI [2]?
The TGI was 47.9 µM.

What about the CC50 [2, 3] of the same molecule?
The CC50 was over 100 µM.

And the GI50 (A498)?
Its GI50 is 12.9 µM.

And the LC50 (A498)?
Its LC50 is 53.7 µM.

And the TGI (A498)?
Its TGI is 26.3 µM.

And the GI50 (SK-MEL-2)?
Its GI50 is 16.6 µM.

What about the LC50 (SK-MEL-2) of the same molecule?
The LC50 was 67.6 µM.

And the TGI (SK-MEL-2)?
The TGI was 33.1 µM.

What about the GI50 (OVCAR-3) of the same molecule?
Its GI50 is 11.7 µM.

And the LC50 (OVCAR-3)?
Its LC50 is 63.1 µM.

What about the TGI (OVCAR-3) of the same molecule?
The TGI was 26.9 µM.

And the GI50 (OVCAR-8)?
Its GI50 is 6.61 µM.

What about the LC50 (OVCAR-8) of the same molecule?
Its LC50 is 47.9 µM.

And the TGI (OVCAR-8)?
The TGI was 19.9 µM.

What about the GI50 (UO-31) of the same molecule?
The GI50 was 2.82 µM.

And the LC50 (UO-31)?
The LC50 was 87.1 µM.

What about the TGI (UO-31) of the same molecule?
Its TGI is 21.4 µM.

And the GI50 (CCRF-CEM)?
The GI50 was 0.32 µM.

And the TGI (CCRF-CEM)?
Its TGI is over 100 µM.

And the CC50 (CCRF-CEM; [3])?
Its CC50 is over 100 µM.

And the GI50 (SNB-19)?
The GI50 was 8.13 µM.

And the TGI (SNB-19)?
Its TGI is 23.4 µM.

And the CC50 (SNB-19; [3])?
Its CC50 is 56.2 µM.

And the GI50 (HT-29)?
Its GI50 is 3.02 µM.

What about the LC50 (HT-29) of the same molecule?
Its LC50 is 74.1 µM.

What about the TGI (HT-29) of the same molecule?
The TGI was 14.8 µM.

And the GI50 (NCI-H460)?
The GI50 was 3.98 µM.

What about the LC50 (NCI-H460) of the same molecule?
Its LC50 is 53.7 µM.

What about the TGI (NCI-H460) of the same molecule?
Its TGI is 15.5 µM.
